Test system: MS2 coat protein
Assay: apparent Kd, MS2 coat protein; higher = weaker binding; RNA-MaP array; FMN 200 µM where present
Method in brief: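 On Illumina sequencing-chip clusters, designs were transcribed by stalled E. coli RNA polymerase and titrated with SNAP-549-labelled MS2 coat protein (0.7 or 1.5 nM, doubling to 3 µM), without and then with constant ligand, in 100 mM Tris-HCl pH 7.5, 80 mM KCl, 4 mM MgCl2, BSA, DTT, yeast tRNA and Tween-20. Apparent Kd is the median of filtered per-cluster curve fits to green signal normalised to red-channel RNA signal and control-cluster median Fmax.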

[1] = designed as: OFF switch for flavin mononucleotide, no ligand
[2] = ligand present: flavin mononucleotide, designed as: OFF switch for flavin mononucleotide
[3] = designed as: ON switch for flavin mononucleotide, no ligand
[4] = ligand present: flavin mononucleotide, designed as: ON switch for flavin mononucleotide

Row | Sequence | apparent Kd [1] | apparent Kd [2] | apparent Kd [3] | apparent Kd [4]
1 | GCGCGCGUUGUGAGGAUAUUGUGUGUGAAAGCGCGCGAGAAGGCACAUGAGGAUCACCCAUGUAAGGUGUGUGU | 455 nM | 392 nM |  | 
2 | AAGUUCUGAGGAUAUACAUAGAUUUACAUGAGGAUCACCCAUGUUCCUCUAUGUAUUAAUGUAGAAGGCAGAAGAA | 24.4 nM | 185 nM |  | 
3 | GCCAUCUCAUGAGGAUAUGCUCCCGUGUCGGGAGCAGAAGGCAUGUCAUAAGACAUGAGGAUCACCCAUGUAGUUAAGAUGGCA |  |  | 263 nM | 11.1 nM
4 | AAAAAUGGAGGAUAUACAUGAGGAUCACCCAUGUGUGGCCAUACUAUGUGCUCGUCAGGUAGAAGGCCAAAAAA | 28.7 nM | 46 nM |  | 
5 | UACUUGUUAGGAUAUCUUACAUUUGCAUUAUAGCAACUAUUGGAGAAGGGACAUGAGGAUCACCCAUGUUUGGU | 39.9 nM | 48.2 nM |  | 
6 | GUACUACAUGAGGAUCACCCAUGUACAAAUGUACGAGGAUAUGCAUGGACGAAAGUUGGUGCAGAAGGCGUAGUAC |  |  | 24.9 nM | 24 nM
7 | GCGUCAGAAUUAAUUGUGACAUACAGAAGGCAAAAGUUAUGUUCAGACAUGAGGAUCACCCAUGUUGAGGAUAUGUAGAGAAUC | 8.27 nM | 7.1 nM |  | 
8 | AACCGACAUGAGGAUCACCCAUGUAAGGAUAUCCACGGACAACGCCAUAGUUGCCGGCGGAGAAGGUGCGUGGU | 26 nM | 46 nM |  | 
9 | CUGAUGUGAGGAUAUGUGAUCUGCCUUCUAUGUAGAUGAUCACAGAAGGCACAUGAGGAUCACCCAUGUAGAUC | 85.9 nM | 94.3 nM |  | 
10 | CUCAUGUGAGGAUAUGUGAUCAACCUUCUAUAUAGAUGAUGACAGAAGGCACAUGAGGAUCACCCAUGUAGAUC | 65.5 nM | 20.1 nM |  | 
11 | UUUUAGGGAGGAUAUACAUUUUUUUUAUUAUCCUCAUUAUUACAUGAGGAUCACCCAUGUAGAAGGCCCAUUUU | 60.7 nM | 146 nM |  | 
12 | CUUUUGUGAGGAUAUUAGUAGUAAAUAAAUAAAAUUACUACUGAGAAGGUACAUGAGGAUCACCCAUGUUCCUC | 14.8 nM | 19.3 nM |  | 
13 | UAAGUUGUGGUAGGAUAUACUUUAAAUUUCUCUAUCCAUACAUGAGGAUCACCCAUGUUUACAUUGUAGAAGGACCUUUUUGUU | 24.2 nM | 21.1 nM |  | 
14 | AAACGCCAACAUGAGGAUCACCCAUGUUCUAGUUUAGGGUCGCAGGAUAUGACUUCGAAGCUUAGUCAGAAGGGUGAAUCCACA |  |  | 14.5 nM | 10.5 nM
15 | UAUAAGAACGAAGGAUAUGGUUACAUGAGGAUCACCCAUGUAUUAAUUUUGAUCUAUUUUUAUAACCAGAAGGUCGAGAGUAAA | 36.2 nM | 49.5 nM |  | 
16 | GGCGGCAAUGAGAAGGGUCACAUGAGGAUCACCCAUGUGCUCUUCGCCGUGACAGGAUAUCAUCGCCGUCAGGUUAGAUUUUUG | 7.26 nM | 26.1 nM |  | 
17 | UGGUACUCGGGAGGAUAUGGGAAGAUACAUGAGGAUCACCCAUGUUUAAGAAUGCCGAGAGGCAACUAGAAGGCCCUAGUACCU |  |  | 457 nM | 23.4 nM
18 | UUUGGGUGGCUGGAGGAUAUUCUAGUGGUUACAUGAGGAUCACCCAUGUGUCGCGCGGUACGCGAGGAGAAGGCUGGCGGCCGUU |  |  | 135 nM | 35.1 nM
19 | UUGUUAUAUGUAGGAUAUGCAUAUUAUUAUUAUGCAGAAGGACAUGAGGAUCACCCAUGUGUAUUGUUAUUAUAUAUUAUAUAU | 22.3 nM | 29.5 nM |  | 
20 | CUUUGGUCAGGAUAUGGUGGGCUGGUCGCGCGGCCGGGUGGCCAGAAGGGACAUGAGGAUCACCCAUGUACGGC | 35.5 nM | 59.7 nM |  | 
21 | AUCAUGUCAGGAUAUCGUGCAGCUACCGAAAGGUAGCUGCACGAGAAGGGACAUGAGGAUCACCCAUGUAUGAA | 221 nM | 117 nM |  | 

Row | Sequence | apparent Kd [1] | apparent Kd [2] | apparent Kd [3] | apparent Kd [4]
22 | UCCCUAAGGCAGGCCGACCAUACAUGAGGAUCACCCAUGUCGAGAAGGUGCUCACGGGUGGGUGGCAAGGAUAUCGGGUCGGAU |  |  | 92.9 nM | 43.6 nM
23 | CCGUUACAUGAGGAUCACCCAUGUGAGGAUAUCGAUGUGACUGGCAGCGUGCGGGACUCGAGAAGGCACUUGGC | 74.6 nM | 58.5 nM |  | 
24 | CGUGUCAUCGAGAAGGCCUCAACAUGAGGAUCACCCAUGUUGUAAUAUGGGAGGAUAUCGAUGAUACAGCUACGUUUCGUAGCU |  |  | 18.8 nM | 5.8 nM
25 | CGCAGGAUACAGAAGGAGUUAUUGAGAGGUUUACUAGGAUAUGUUCACAUGAGGAUCACCCAUGUCGUAUGGUUUUUUGUUGCG | 22.6 nM | 16.1 nM |  | 
26 | AGACUGAAGCAAGGAUAUUGUAAGGUUAUCGUACAAGAAGGUGCUGUUUAUGUCUCUUAACAUGAGGAUCACCCAUGUUUUAAA |  |  | 19.7 nM | 21.8 nM
27 | AAAGACAGAGGAUAUACAUGAGGAUCACCCAUGUGGCGAAAAAAAAUCCAUUUGGCAUGUAGAAGGCUGUAUGA | 144 nM | 128 nM |  | 
28 | GUGCUUGUCGGAGGAUAUGGUUACAUGAGGAUCACCCAUGUUAUGCUUGGUUACUUGUUUAGUUUCCAGAAGGUCGAUUGGUUG | 69.6 nM | 132 nM |  | 
29 | UCAUUUCUGUAAGGAUAUUAAUUCAUGACGAUACAUGAGGAUCACCCAUGUUAAGAAGGUACAAAUACAAAUAAUGCAUUGUUC | 11.8 nM | 10.6 nM |  | 
30 | GCAUACAUUCGAGGAUAUCGGUGAACAAAUUAACGAGAAGGCGAUAUAAUUUUUAAUCUUAUAAACAUGAGGAUCACCCAUGUA |  |  | 21.8 nM | 19.5 nM
31 | AAUAACAGAGGAUAUACUAUUUUAUGUGUUUAUUGUUUUAAACAUGAGGAUCACCCAUGUAGAAGGCUGAGUAA | 42.2 nM | 59.8 nM |  | 
32 | GCAUGCGUUCGAGGAUAUCGGUGAGAAACGGAACGAGAAGGCGAUCGAAUGUCACAUAUUAUGUACAUGAGGAUCACCCAUGUA |  |  | 126 nM | 37.8 nM
33 | UGCGCCAGAGGAUAUCGGGCUCGCAACAUGAGGAUCACCCAUGUAGUAUGGUCUUAUUUUCGAGAAGGCUGUCGUU | 20.9 nM | 17.4 nM |  | 
34 | CCGAUGUGGGUACAGGAUAUGUGGGCCUCCACAUGAGGAUCACCCAUGUCGGAGGCAAAGCGGCUACAGAAGGGUGCGAGCUCGA |  |  | 11 nM | 12.9 nM
35 | GUAGCUAUCGGAGGAUAUUCAUACCGGAAACGGACAUGAGGAUCACCCAUGUGGCGAAAGCCUUGGAAGAAGGCCGAUAGCUAC |  |  | 4.08 nM | 3.56 nM
36 | UUGUUAUAUGUAGGAUAUGCAUAUUAUUAUUAUGCAGAAGGACAUGAGGAUCACCCAUGUAUGUUGUUGUUAUAUAUUAUAUAU | 24.8 nM | 27.8 nM |  | 
37 | AUGCGGUCAGGAUAUGCAUGGCGGGACUUGCGUCGUGGCGUGGAGAAGGGACAUGAGGAUCACCCAUGUGGAGG | 108 nM | 87 nM |  | 
38 | UCUUUGCUAUAUACAUGAGGAUCACCCAUGUCCACUGACAGACAGGAUAUCCUUAGAAACUAGCAGGAGAAGGGUCAGUCAUAC |  |  | 140 nM | 74.8 nM
39 | CAUGUCCUCACAGGAUAUGCUGGACUUUGUCCAGCAGAAGGGUGAACAUGAGGAUCACCCAUGUAGUGGACAUGUAUAUUUAAU |  |  | 543 nM | 276 nM
40 | GAAUAGCGAGGAUAUGCAAUGAAGAUAGUACGAUAUGGCUGACAUGAGGAUCACCCAUGUAGAAGGCGCUGAUC | 44.8 nM | 40 nM |  | 
41 | UGUCGGAGCAGAGGAUAUUACAUGAGGAUCACCCAUGUAUGAACCAAUAGCUGGAAACAGCAAUGUAAGAAGGCUGAUCCGACA | 11.1 nM | 146 nM |  | 
42 | UCCCUAGAAGUAAGGAUAUGUCGAUGGCCAAUUCGAUAGAAGGUACAUGAGGAUCACCCAUGUGACCUACUGGG | 15.7 nM | 23.7 nM |  | 

Source: the EternaBench riboswitch data
